ChEMBL document CHEMBL4028840, “6-Nitro-2,3-dihydroimidazo[2,1-b][1,3]thiazoles: Facile synthesis and comparative appraisal against tuberculosis and neglected tropical diseases” (Bioorg Med Chem Lett, 2017)
≈ marks a conversion by molar mass, not a printed value.

Key:
[1] = Stability in pooled human liver microsomes assessed as compound remaining measured after 1 hr; assay type: ADME, microsome; conditions: read-out: Stability
[2] = Stability in CD-1 mouse liver microsomes assessed as compound remaining measured after 1 hr; assay type: ADME, microsome; conditions: read-out: Stability
[3] = system: Mycobacterium tuberculosis; test: Anti-tubercular activity against Mycobacterium tuberculosis infected in BALB/c mouse assessed as reduction in lung colony forming units at 100 mg/kg, po administered via gavage for 5 days each week for 3 weeks measured after 1 day post last dose relative to PA-824; assay type: functional
In short: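 Mouse model of acute TB infection. Oral dosing at 100 mg/kg daily, 5 days per week, for 3 weeks. Read-out is fold reduction in lung CFU, expressed as a ratio to the fold CFU reduction from the reference nitroimidazole run alongside.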

Trypanosoma cruzi = test: Anti-parasitic activity against Trypanosoma cruzi Tulahuen CL2 infected in human MRC5 cells after 7 days by chlorophenol red […]-D-galactopyranoside dye based assay; assay type: functional, cell-based; conditions: Trypanosoma cruzi, Tulahuen CL2, MRC5, 168 h
In short: (§1)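 IC50 for growth inhibition of L. infantum, T. cruzi and T. brucei parasites, or for cytotoxicity toward human lung fibroblasts (MRC-5). Values are means of two or more independent experiments.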

[4] = Cytotoxicity against human MRC5 SV2 cells after 72 hrs by resazurin dye based fluorescence assay; assay type: cell-based; conditions: Homo sapiens, MRC-5 SV2, 72 h; in short: as §1
[5] = system: Mycobacterium tuberculosis; test: Anti-tubercular activity against Mycobacterium tuberculosis H37Rv ATCC 27294 after 7 days under aerobic condition by microplate alamar blue assay; assay type: functional; conditions: Mycobacterium tuberculosis, H37Rv ATCC 27294, 168 h; read-out: MIC
In short: (§2)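 M. tuberculosis H37Rv MIC measured in two assays: aerobic growth by MABA and hypoxic exposure by LORA. Each value is the mean of ≥2 independent determinations.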

[6] = system: Trypanosoma brucei brucei; test: Anti-parasitic activity against Trypanosoma brucei brucei Squib-427 after 72 hrs by resazurin dye based fluorescence assay; assay type: functional; conditions: Trypanosoma brucei, Squib-427, 72 h; in short: as §1
[7] = system: Mycobacterium tuberculosis; test: Anti-tubercular activity against Mycobacterium tuberculosis H37Rv ATCC 27294 after 10 days under hypoxic condition by low-oxygen recovery assay; assay type: functional; conditions: Mycobacterium tuberculosis, H37Rv ATCC 27294, 240 h; read-out: MIC; in short: as §2
[8] = Solubility in water at pH 7 after 15 mins by HPLC method; assay type: physicochemical; conditions: for solubility at 0.25 h: water, pH 7
In short: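 Solubility measured at 20 °C by HPLC, in water (pH 7) or 0.1 M HCl (pH 1).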

Vero = test: Cytotoxicity against African green monkey Vero cells after 72 hrs by MTS/PMS assay; assay type: cell-based; conditions: Chlorocebus sabaeus
In short: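 VERO mammalian cells exposed for 72 h. Cytotoxicity IC50 comes from a single test.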

Leishmania infantum = test: Anti-parasitic activity against Leishmania infantum MHOM/MA(BE)/67 amastigotes infected in mouse primary peritoneal macrophages after 5 days by giemsa staining based microscopic method; assay type: functional; conditions: Leishmania infantum, MHOM/MA(BE)/67, 120 h; in short: as §1

Structure (SMILES)	remaining at 1 h [1] [%]	remaining at 1 h [2] [%]	fold change (FC) [3]	IC50 (Trypanosoma cruzi) [µM]	IC50 [4] [µM]	MIC [5] [µM]	IC50 [6] [µM]	MIC [7] [µM]	solubility ([8]; buffer, pH 7, 0.25 h) [µg/mL]	solubility at 0.25 h [8] [µg/mL]	IC50 (Vero) [µM]	IC50 (Leishmania infantum) [µM]
C[C@]1(COc2ccc(N3CCC(Oc4ccc(OC(F)(F)F)cc4)CC3)cc2)Cn2cc([N+](=O)[O-])nc2O1	71	87	68									
O=[N+]([O-])c1cn2c(n1)OC[C@@H](COc1ccc(OC(F)(F)F)cc1)C2	82	94										
CC1(COc2ccc(Oc3ccccc3)cc2)Cn2cc([N+](=O)[O-])nc2O1 (configuration not stated)				1.9	> 64	0.79 (≈ 0.29 µg/mL)	28	24 (≈ 8.82 µg/mL)				
CC1(COc2ccc(-c3ccc(OC(F)(F)F)cc3)cc2)Cn2cc([N+](=O)[O-])nc2O1 (configuration not stated)			115						0.41 (≈ 0.942 µM)			
CC1(COCc2ccc(OC(F)(F)F)cc2)Cn2cc([N+](=O)[O-])nc2O1 (configuration not stated)			0.025							11 (≈ 29.5 µM)		
O=[N+]([O-])c1cn2c(n1)SC(COc1ccc(Oc3ccccc3)cc1)C2 (configuration not stated)				1.6	56	> 128	11	29 (≈ 10.7 µg/mL)			> 128	56
CC1(COc2ccc(-c3ccc(F)cc3)cc2)Cn2cc([N+](=O)[O-])nc2S1 (configuration not stated)				0.21	> 64	0.21 (≈ 0.0809 µg/mL)	> 64	> 64			> 128	> 64
CC1(COc2ccc(OC(F)(F)F)cc2)Cn2cc([N+](=O)[O-])nc2S1 (configuration not stated)				0.38	> 64	0.49 (≈ 0.184 µg/mL)	> 64	10 (≈ 3.75 µg/mL)			> 128	> 64
CC1(CO)Cn2cc([N+](=O)[O-])nc2S1 (configuration not stated)						10 (≈ 2.15 µg/mL)		> 128				
C[C@]1(COCc2ccc(OC(F)(F)F)cc2)Cn2cc([N+](=O)[O-])nc2S1	29	0		0.57	43	0.2 (≈ 0.0779 µg/mL)	> 64	5.8 (≈ 2.26 µg/mL)			24	> 64
CC1(COCc2ccc(-c3ccc(OC(F)(F)F)cc3)cc2)Cn2cc([N+](=O)[O-])nc2S1 (configuration not stated)				0.14	> 64	1.4 (≈ 0.652 µg/mL)	2.8	> 64				56
CC1(COCc2ccc(-c3ccc(C(F)(F)F)cc3)cc2)Cn2cc([N+](=O)[O-])nc2S1 (configuration not stated)				0.04	> 64	1.1 (≈ 0.494 µg/mL)	1.1	> 64				56
CC1(COc2ccc(-c3ccc(OC(F)(F)F)cc3)cc2)Cn2cc([N+](=O)[O-])nc2S1 (configuration not stated)	84	75	5.7	0.085	> 64	0.063 (≈ 0.0284 µg/mL)	> 64	> 128		0.25 (≈ 0.554 µM)	> 128	45
C[C@@]1(COCc2ccc(OC(F)(F)F)cc2)Cn2cc([N+](=O)[O-])nc2S1				1.6	> 64	6.1 (≈ 2.38 µg/mL)	> 64	51 (≈ 19.9 µg/mL)			52	> 64
O=[N+]([O-])c1cn2c(n1)SC(COCc1ccc(OC(F)(F)F)cc1)C2 (configuration not stated)				0.87	> 64	4.4 (≈ 1.65 µg/mL)	> 64	15 (≈ 5.63 µg/mL)			> 128	64
CC1(COc2ccc(OC(F)(F)F)cc2)Cn2nc([N+](=O)[O-])nc2S1(=O)=O (configuration not stated)				1.3	0.42	2.2 (≈ 0.898 µg/mL)	2.1	27 (≈ 11 µg/mL)			46	1.3
CC1(COCc2ccc(Oc3ccccc3)cc2)Cn2c([N+](=O)[O-])cnc2S1 (configuration not stated)				19	> 64	> 128	53	> 128				55
CC1(COCc2ccc(-c3ccc(F)cc3)cc2)Cn2cc([N+](=O)[O-])nc2S1 (configuration not stated)				0.15	> 64	1.5 (≈ 0.599 µg/mL)	> 64	> 64				> 64
